Active and inactive are the calls of the source. The rule behind the calls is not given here.
How the values were obtained:
Feline coronavirus = assay: Antiviral activity against Feline coronavirus; format: functional, organism-based
Human alphaherpesvirus 3 = assay: Antiviral activity against Varicella zoster virus; format: functional, organism-based
Outline: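 VZV strain Oka and the TK− strain 07-1 were inoculated at 20 PFU onto confluent cell monolayers in the presence of varying compound concentrations. Plaque formation was recorded once complete in untreated infected controls.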

Sindbis virus = assay: Antiviral activity against Sindbis virus; format: functional, organism-based
Coxsackievirus B4 = assay: Antiviral activity against Coxsackievirus B4; format: functional, organism-based
Influenza A virus [1] = assay: Antiviral activity against Influenza A virus H1N1; format: functional, organism-based
[2] = Inhibition of HIV1 reverse transcriptase p66/p51 G190A mutant after 30 mins by liquid scintillation counting; design: species or system Human immunodeficiency virus 1
Human alphaherpesvirus 2 = assay: Antiviral activity against Human herpesvirus 2; format: functional, organism-based
Outline: (§1)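 Confluent HEL, Vero, HeLa or MDCK monolayers (cell type per virus not specified) were inoculated with 100 CCID50 of virus, with a range of compound concentrations. Strains were HSV-1 KOS and TK− ACV-resistant KOS, HSV-2 Lyons and G, and HCMV AD-169 and Davis. Cytopathicity or plaques were scored once complete in untreated infected controls.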

Human betaherpesvirus 5 [3] = assay: Antiviral activity against HCMV AD169; format: functional, organism-based; details: Human betaherpesvirus 5, AD169; outline: as §1
Human alphaherpesvirus 1 = assay: Antiviral activity against Human herpesvirus 1; format: functional, organism-based; outline: as §1
[4] = target: Human immunodeficiency virus type 1 reverse transcriptase (Human immunodeficiency virus 1, UniProt Q72547); assay: Non-competitive inhibition of wild type HIV1 reverse transcriptase p66/p51 after 30 mins by liquid scintillation counting
[5] = system: Vesicular stomatitis virus; assay: Antiviral activity against Vesicular stomatitis virus; format: functional, organism-based
[6] = system: Respiratory syncytial virus; assay: Antiviral activity against Respiratory syncytial virus; format: functional, organism-based
Vaccinia virus = assay: Antiviral activity against Vaccinia virus; format: functional, organism-based; details: Orthopoxvirus vaccinia
[7] = target: Human immunodeficiency virus type 1 reverse transcriptase (Human immunodeficiency virus 1, UniProt Q72547, Y181C); assay: Inhibition of HIV1 reverse transcriptase p66/p51 Y181C mutant after 30 mins by liquid scintillation counting
[8] = target: Human immunodeficiency virus type 1 reverse transcriptase (Human immunodeficiency virus 1, UniProt Q72547, V106A); assay: Inhibition of HIV1 reverse transcriptase p66/p51 V106A mutant after 30 mins by liquid scintillation counting
Human betaherpesvirus 5 [9] = assay: Antiviral activity against HCMV Davis; format: functional, organism-based; details: Human betaherpesvirus 5, Davis; outline: as §1
[10] = system: Human immunodeficiency virus 1; assay: Antiviral activity against HIV1 3B infected in human MT4 cells assessed as inhibition of virus-induced cytopathic effect after 4 days by MTT assay; format: functional, organism-based; details: Human immunodeficiency virus 1, 3B, MT4, 96 h
Outline: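 HIV-1 in MT-4 cells at 1 × 10^5 cells/ml, infected at MOI 0.02 (virus stock titrated as CCID50), then plated immediately onto varying compound concentrations. After 4 days at 37 °C, viable cells counted by MTT.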

MT4 = assay: Cytotoxicity against human MT4 cells after 4 days by MTT assay; format: cell-based; details: mt4, 96 h
[11] = target: Human immunodeficiency virus type 1 reverse transcriptase (Human immunodeficiency virus 1, UniProt Q72547, K103N); assay: Inhibition of HIV1 reverse transcriptase p66/p51 K103N mutant after 30 mins by liquid scintillation counting
[12] = Selectivity index, ratio of CC50 for human MT4 cells to EC50 for HIV1 3B infected in human MT4 cells; format: toxicity, cell-based; details: MT4 cells (uninfected for CC50; HIV-1 3B infected for EC50)
[13] = target: Human immunodeficiency virus type 1 reverse transcriptase (Human immunodeficiency virus 1, UniProt Q72547, K103N/Y181C); assay: Inhibition of HIV1 reverse transcriptase p66/p51 K103N/Y181C mutant after 30 mins by liquid scintillation counting
[14] = system: Mammalian orthoreovirus 1; assay: Antiviral activity against Reovirus 1; format: functional, organism-based
Influenza B virus = assay: Antiviral activity against influenza B virus; format: functional, organism-based
[15] = target: Human immunodeficiency virus type 1 reverse transcriptase (Human immunodeficiency virus 1, UniProt Q72547, L100I); assay: Inhibition of HIV1 reverse transcriptase p66/p51 L100I mutant after 30 mins by liquid scintillation counting
Punta Toro virus = assay: Antiviral activity against Punta Toro virus; format: functional, organism-based
Influenza A virus [16] = assay: Antiviral activity against Influenza A virus H3N2; format: functional, organism-based
Human respirovirus 3 = assay: Antiviral activity against Parainfluenza virus 3; format: functional, organism-based

With `O=c1ccn(C/C=C/c2ccccc2)c(=O)n1Cc1cc(Cl)cc(Cl)c1` the Activity (Feline coronavirus) was “inactive”, the Activity (Human alphaherpesvirus 3) was “inactive” and the Activity (Sindbis virus) was “inactive”. For the same compound, the Activity (Coxsackievirus B4) was “inactive”, the Activity (Influenza A virus [1]) was “inactive” and the Ki [2] was 0.55 µM. The Activity (Human alphaherpesvirus 2) was “inactive”, the IC50 (Human betaherpesvirus 5 [3]) was 9.4 µM and the Activity (Human alphaherpesvirus 1) was “inactive”. The Ki [4] was 0.67 µM, the Activity [5] was “inactive” and the Activity [6] was “inactive”. The Activity (Vaccinia virus) was “inactive”, the Ki [7] was 43 µM and the Ki [8] was 11 µM. The IC50 (Human betaherpesvirus 5 [9]) was 12 µM, the EC50 [10] was 1.99 µM and the CC50 (MT4) was 49 µM. The Ki [11] was 15.5 µM, the selectivity ratio [12] was 24 and the Ki [13] was > 100 µM. For the same compound, the Activity [14] was “inactive”, the Activity (Influenza B virus) was “inactive” and the Ki [15] was 0.92 µM. For the same compound, the Activity (Punta Toro virus) was “inactive”, the Activity (Influenza A virus [16]) was “inactive” and the Activity (Human respirovirus 3) was “inactive”.

In the case of `Cc1cc(C)cc(Cn2c(=O)ccn(C/C=C/c3ccccc3)c2=O)c1`, the Activity (Feline coronavirus) is reported as “inactive”, the Activity (Human alphaherpesvirus 3) is reported as “inactive” and the Activity (Sindbis virus) is reported as “inactive”. For the same compound, the Activity (Coxsackievirus B4) was “inactive”, the Activity (Influenza A virus [1]) was “inactive” and the Ki [2] was 0.4 µM. The Activity (Human alphaherpesvirus 2) was “inactive”, the Activity (Human alphaherpesvirus 1) was “inactive” and the Ki [4] was 0.55 µM. For the same compound, the Activity [5] was “inactive”, the Activity [6] was “inactive” and the Activity (Vaccinia virus) was “inactive”. The Ki [7] was 75 µM, the Ki [8] was 2.9 µM and the EC50 [10] was 1.27 µM. The CC50 (MT4) was 257 µM, the Ki [11] was 12 µM and the selectivity ratio [12] was 202. The Ki [13] was > 100 µM, the Activity [14] was “inactive” and the Activity (Influenza B virus) was “inactive”. The Ki [15] was 0.76 µM, the Activity (Punta Toro virus) was “inactive” and the Activity (Influenza A virus [16]) was “inactive”. For the same compound, the Activity (Human respirovirus 3) was “inactive”.

With `Cc1cc(Br)cc(Cn2c(=O)ccn(C/C=C/c3ccccc3)c2=O)c1` the Activity (Feline coronavirus) was “inactive”, the Activity (Human alphaherpesvirus 3) was “inactive” and the Activity (Sindbis virus) was “inactive”. The Activity (Coxsackievirus B4) was “inactive”, the Activity (Influenza A virus [1]) was “inactive” and the Ki [2] was 0.18 µM. For the same compound, the Activity (Human alphaherpesvirus 2) was “inactive”, the IC50 (Human betaherpesvirus 5 [3]) was 16 µM and the Activity (Human alphaherpesvirus 1) was “inactive”. For the same compound, the Ki [4] was 0.31 µM, the Activity [5] was “inactive” and the Activity [6] was “inactive”. For the same compound, the Activity (Vaccinia virus) was “inactive”, the Ki [7] was 20 µM and the Ki [8] was 2.3 µM. For the same compound, the IC50 (Human betaherpesvirus 5 [9]) was ≥ 20 µM, the EC50 [10] was 1.36 µM and the CC50 (MT4) was 100 µM. The Ki [11] was 6.9 µM, the selectivity ratio [12] was 73 and the Ki [13] was 85 µM. The Activity [14] was “inactive”, the Activity (Influenza B virus) was “inactive” and the Ki [15] was 0.24 µM. For the same compound, the Activity (Punta Toro virus) was “inactive”, the Activity (Influenza A virus [16]) was “inactive” and the Activity (Human respirovirus 3) was “inactive”.

From ChEMBL document CHEMBL2331304, “N1,N3-disubstituted uracils as nonnucleoside inhibitors of HIV-1 reverse transcriptase” (Bioorg Med Chem, 2013)
